In ChEMBL document CHEMBL4627282, “Synthesis of guggulsterone derivatives as potential anti-austerity agents against PANC-1 human pancreatic cancer cells” (Bioorg Med Chem Lett, 2020):
Active and inactive are the calls of the source. No cut-off for these calls is given here.

Tests used:
PANC-1 [1] = experiment: Anti-austerity activity against human PANC1 cells assessed as cell killing incubated in nutrient deprived medium; format: functional
How it was run: (§1)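 PANC-1 cells were exposed to a concentration series in nutrient-deprived medium (NDM; no glucose, amino acids or serum) and, in parallel, in complete DMEM. Survival was plotted against log concentration, and PC50, the concentration preferentially cytotoxic under starvation, was read from the curve.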

PANC-1 [2] = experiment: Cytotoxicity against human PANC1 cells incubated in normal DMEM medium; format: cell-based; how it was run: as §1
PANC-1 [3] = experiment: Selectivity index, ratio of IC50 for human PANC1 cells incubated in normal DMEM medium to PC50 for human PANC1 cells incubated in nutrient-deprived medium
PANC-1 [4] = experiment: Inhibition of cell migration in human PANC1 cells at 5 uM incubated in nutrient deprived medium measured every 10 mins for 24 hrs by live cell imaging analysis; format: functional, cell-based
PANC-1 [5] = experiment: Induction of cell death in human PANC1 cells assessed as cell shrinkage at 5 uM incubated in nutrient deprived medium measured every 10 mins for 12 hrs by live cell imaging analysis; format: functional, cell-based
PANC-1 [6] = experiment: Induction of cell death in human PANC1 cells assessed as swelling of cells at 5 uM incubated in nutrient deprived medium measured every 10 mins for 12 hrs by live cell imaging analysis; format: functional, cell-based
PANC-1 [7] = experiment: Induction of cell death in human PANC1 cells assessed as leakage of cytoplasmic content at 5 uM incubated in nutrient deprived medium measured every 10 mins for 12 hrs by live cell imaging analysis; format: functional, cell-based
PANC-1 [8] = experiment: Induction of cell death in human PANC1 cells assessed as rounded cell morphology at 5 uM incubated for 24 hrs in nutrient deprived medium by ethidium bromide and acridine orange dye based phase contrast microscopy; format: functional
How it was run: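 PANC-1 cells treated in NDM for 24 h, then double-stained with ethidium bromide and acridine orange. They were imaged in fluorescence (green for live, red for dead or dying) and phase-contrast modes on a digital microscope, and morphology was judged against untreated controls.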

PANC-1 [9] = experiment: Inhibition of colony formation in human PANC1 cells at 50 uM incubated for 10 days in nutrient deprived medium by crystal violet staining based assay; format: functional, cell-based
PANC-1 [10] = experiment: Inhibition of colony formation in human PANC1 cells incubated for 10 days in DMEM by crystal violet staining based assay
PANC-1 [11] = experiment: Inhibition of cell migration in human PANC1 cells at 3 uM incubated in nutrient deprived medium measured every 10 mins for 24 hrs by live cell imaging analysis; format: functional, cell-based
How it was run: (§2)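 Cells were treated in NDM in a stage-top incubator at 37 °C under 5% CO2. Phase-contrast images were captured every 10 min for 24 h on a digital imaging system with a 10× objective. Cell mobility, shrinkage, swelling and leakage of cytoplasm were scored from the time-lapse record.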

PANC-1 [12] = experiment: Induction of cell death in human PANC1 cells assessed as cell shrinkage at 3 uM incubated in nutrient deprived medium measured every 10 mins […] by live cell imaging analysis; format: functional, cell-based; how it was run: as §2
PANC-1 [13] = experiment: Induction of cell death in human PANC1 cells assessed as swelling of cells at 3 uM incubated in nutrient deprived medium measured every 10 mins for […] by live cell imaging analysis; format: functional, cell-based; how it was run: as §2
PANC-1 [14] = experiment: Induction of cell death in human PANC1 cells assessed as leakage of cytoplasmic content at 3 uM incubated in nutrient deprived medium measured every 10 mins for […] by live cell imaging analysis; format: functional, cell-based; how it was run: as §2
PANC-1 [15] = experiment: Induction of cell death in human PANC1 cells assessed as rounded cell morphology at 3 uM incubated for 24 hrs in nutrient deprived medium by ethidium bromide and acridine orange dye based phase contrast microscopy; format: functional
How it was run: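 PANC-1 cells were held in NDM for 24 h with compound, alongside untreated controls, then double-stained with acridine orange and ethidium bromide. Imaging was in fluorescence (green AO marks live cells, red EB marks dead or dying cells) and in phase-contrast mode to assess morphology.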

PANC-1 [16] = experiment: Inhibition of colony formation in human PANC1 cells at 1.25 uM incubated for 10 days in DMEM by crystal violet staining based assay; settings: PANC-1, 240 h

Row | SMILES | PC50 (PANC-1 [1]) [µM] | IC50 (PANC-1 [2]) [µM] | other results
1 | C/C=C1/C(=O)C[C@H]2[C@@H]3CCC4=CC(=O)CC[C@]4(C)[C@H]3CC[C@]12C [E-GUGGULSTERONE] | 42 | > 100 | –
2 | CC/C=C1\C(=O)C[C@H]2[C@@H]3CCC4=CC(=O)CC[C@]4(C)[C@H]3CC[C@]12C | 17 | > 100 | –
3 | COc1cc(C[C@H]2C(=O)OC[C@@H]2Cc2ccc(OC)c(OC)c2)ccc1O [ARCTIGENIN] | 0.8 | – | –
4 | CCC/C=C1\C(=O)C[C@H]2[C@@H]3CCC4=CC(=O)CC[C@]4(C)[C@H]3CC[C@]12C | 18 | > 100 | –
5 | CC[C@H]1C(=O)C[C@H]2[C@@H]3CC[C@H]4CC(=O)CC[C@]4(C)[C@H]3CC[C@]12C | 18 | > 100 | –
6 | C/C=C1\C(=O)C[C@H]2[C@@H]3CCC4=CC(=O)CC[C@]4(C)[C@H]3CC[C@]12C [GUGGULSTERONE] | 37 | 42 | –
7 | CCC/C=C1/C(=O)C[C@H]2[C@@H]3CCC4=CC(=O)CC[C@]4(C)[C@H]3CC[C@]12C | 14 | > 100 | –
8 | C/C=C1/C(=O)C[C@H]2[C@@H]3CC[C@H]4CC(=O)CC[C@]4(C)[C@H]3CC[C@]12C | >100 | > 100 | –
9 | CC/C=C1/C(=O)C[C@H]2[C@@H]3CCC4=CC(=O)CC[C@]4(C)[C@H]3CC[C@]12C | 50 | > 100 | –
10 | CC=C1CC[C@H]2[C@@H]3CCC4=CC(=O)CC[C@]4(C)[C@H]3CC[C@]12C (mixture of isomers) | – | > 100 | Activity (PANC-1 [1]): Dose-dependent effect; Ratio (PANC-1 [3]): 34; inhibition (PANC-1 [4]): Active; Activity (PANC-1 [5]): Active; Activity (PANC-1 [6]): Active; Activity (PANC-1 [7]): Active; Activity (PANC-1 [8]): Active; inhibition (PANC-1 [9]): Active; inhibition (PANC-1 [10]): Dose-dependent effect
11 | COCCC/C=C1/C(=O)C[C@H]2[C@@H]3CCC4=CC(=O)CC[C@]4(C)[C@H]3CC[C@]12C | 52 | > 100 | –
12 | C=C1C(=O)C[C@H]2[C@@H]3CCC4=CC(=O)CC[C@]4(C)[C@H]3CC[C@]12C | 1.6 | 11 | Activity (PANC-1 [1]): Dose-dependent effect; Ratio (PANC-1 [3]): 6.5; inhibition (PANC-1 [11]): Active; Activity (PANC-1 [12]): Active; Activity (PANC-1 [13]): Active; Activity (PANC-1 [14]): Active; Activity (PANC-1 [15]): Active; inhibition (PANC-1 [10]): Dose-dependent effect; inhibition at 1.25 µM (PANC-1 [16]): 100%
